Results from different studies.
Compare with care: the assays were run in different laboratories.
Target: Homeodomain-interacting protein kinase 1 (HIPK1, Homo sapiens, UniProt Q86Z02)

| SMILES | assay | conditions | endpoint | result |
| --- | --- | --- | --- | --- |
| O=C(O)c1ccc2c(c1)nc(Nc1ccccc1)c1ncncc12 | enzyme activity, inhibitor, radiometric | 1 µM | remaining activity | 11% |
| Cc1nccc(COC(=O)N2C[C@@H]3[C@@H](CNC(=O)c4ccc5[nH]nnc5c4)[C@@H]3C2)n1 | cell-free assay, competition with immobilised ligand | 1 µM | remaining binding | 82% |
| CCN(CC)CCNC(=O)c1c(C)[nH]c(/C=C2\C(=O)Nc3ccc(F)cc32)c1C | enzyme activity, inhibitor | 0.3 µM | inhibition | 26% |
| FC(F)(F)Oc1cccc(-c2cnc3ccc(-c4ccncc4)nn23)c1 | enzyme activity, inhibitor, radiometric | 5 µM | activity vs control | 29% |
| O=C(O)c1ccc2c(c1)nc(NCCc1cccc(Cl)c1)c1ncncc12 | enzyme activity, inhibitor, radiometric | 1 µM | remaining activity | 35% |
| COc1cc2ncnc(Nc3ccc(F)c(Cl)c3)c2cc1OCCCN1CCOCC1 | cell-free assay | 0.5 µM | remaining signal | 97.6% |
| CN1CC(Oc2cnc(C#N)cc2-c2ccn3nc(NC(=O)C4CC4)cc3c2)C1 | enzyme activity, inhibitor | 1 µM | inhibition | -3% |
| O=C(O)c1ccc2c(c1)nc(Nc1ccc3ccccc3c1)c1ncncc12 | enzyme activity, inhibitor, radiometric | 1 µM | remaining activity | 1% |
| COc1cc2c(N3CCN(C(=O)Nc4ccc(OC(C)C)cc4)CC3)ncnc2cc1OCCCN1CCCCC1 | cell-free assay | 0.5 µM | remaining signal | 98.9% |
| CNC(=O)c1cc(Oc2ccc(NC(=O)Nc3ccc(Cl)c(C(F)(F)F)c3)cc2)ccn1 | enzyme activity, inhibitor | 0.3 µM | inhibition | 14% |
| O=C(NCCCC1CCCCC1)c1ccc(CNC(=O)c2cnn(-c3ccccc3)c2C(F)(F)F)cc1 | cell-free assay, competition with immobilised ligand | 0.1 µM | remaining binding | 99% |
| FC(F)c1nc2ccccc2n1-c1nc(N2CCOCC2)nc(N2CCOCC2)n1 | enzyme activity, inhibitor | 10 µM | remaining activity | 100% |
| Nc1ncnc2occ(-c3ccc(NC(=O)Nc4cc(C(F)(F)F)ccc4F)cc3)c12 | cell-free assay, inhibitor | 20 µM | remaining signal | 0.1% |
| Cc1ccc(Nc2nccc(N(C)c3ccc4c(C)n(C)nc4c3)n2)cc1S(N)(=O)=O | enzyme activity, inhibitor | 10 µM | inhibition | 21% |
| CS(=O)(=O)c1cc(C2(NC(=O)c3cncc4c3cnn4-c3ccc(F)cc3)CC2)ccn1 | cell-free assay, competition with immobilised ligand | 1 µM | remaining binding | 92% |
| O=C1Nc2ccc(Cl)cc2C1=Cc1cc(Cl)c(O)c(Cl)c1 | cell-free assay | 0.5 µM | remaining signal | 102% |
| Cc1c[nH]c2nccc(Oc3c(F)cc(Nc4cc(Cl)nc(N)n4)cc3F)c12 | cell-free assay, competition with immobilised ligand | 0.1 µM | remaining binding | 100% |
| O=C(O)c1ccc2c(c1)nc(NCCc1cccc(F)c1)c1ccncc12 | enzyme activity, inhibitor, radiometric | 1 µM | remaining activity | 13% |
| Cn1cc(Cl)c2c(Oc3c(F)cc(Nc4cc(Cl)nc(N)n4)cc3F)ccnc21 | cell-free assay, competition with immobilised ligand | 0.1 µM | remaining binding | 100% |
| O=C(O)c1ccc2c(c1)nc(Nc1ccc(F)c(Cl)c1)c1ncncc12 | enzyme activity, inhibitor, radiometric | 1 µM | remaining activity | 6% |
| Cn1nc(C(F)(F)F)cc1-c1cnc(N2CCc3cc(S(=O)(=O)Nc4c(F)cc(Cl)cc4F)cc(N4CCCC4=O)c32)nc1 | cell-free assay, competition with immobilised ligand | 1 µM | remaining binding | 87% |
| COc1cc(Nc2cnc(C#N)c(O[C@H](C)CN(C)C)n2)ncc1-c1cnn(C)c1 | enzyme activity, inhibitor, radiometric | 1 µM | remaining activity | 95% |
| N#Cc1cccc(Nc2nc3cc(C(=O)O)ccc3c3cncnc23)c1 | enzyme activity, inhibitor, radiometric | 1 µM | remaining activity | 17% |
| Cc1cc(NC(=O)c2cccc3cc(-c4cccc5[nH]nc(N)c45)ccc23)ccc1F | enzyme activity, inhibitor | 0.1 µM | activity vs control | 95% |
| CNC(=O)c1ccc(Nc2ncc(C(F)(F)F)c(NCc3nccnc3N(C)S(C)(=O)=O)n2)cc1 | cell-free assay, competition with immobilised ligand | 0.1 µM | remaining binding | 27% |
| O=C(O)c1ccc2c(c1)nc(Nc1ccc(F)c(Cl)c1)c1ccncc12 | enzyme activity, inhibitor, radiometric | 1 µM | remaining activity | 8% |
| COc1cc2ncnc(Nc3ccc(Oc4ccccc4)cc3C)c2cc1OC | enzyme activity, inhibitor | 1 µM | inhibition | 1% |
| CCC(=O)N[C@H]1CC[C@@H](C(=O)N(C)c2ccc(-c3nc4ccccc4o3)cc2)C1 | cell-free assay, competition with immobilised ligand | 1 µM | remaining binding | 80% |
| O=C(O)c1ccc2c(c1)nc(NCCc1cccc(Cl)c1)c1ccncc12 | enzyme activity, inhibitor, radiometric | 1 µM | remaining activity | 20% |
